This is a sample that favours compounds with a hit; in the whole collection about 5.7% have one here.
T cruzi inh: blocks replication of Trypanosoma cruzi | T. cruzi beta-gal in NIH3T3, luminescence, 90 h | inhibition, % (test concentration not listed) | 1.4% of 300,000 active;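 active means mean inhibition across valid replicates above about 55%, limit read from the data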;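 further: signal also drops with host cell toxicity which is not excluded here; 0% = plate median of DMSO wells and 100% = zero luminescence signal; higher percent means less beta-gal luminescence so fewer parasites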
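System: NIH/3T3 fibroblasts plus reporter T. cruzi. Medium: DMEM plus 2% FBS. Probe or stimulus: 5000 reporter trypomastigotes per well. Compound: single 50 nL compound addition per well in DMSO. Incubation: co-culture of at least 90 h after 3 h attachment. Detection: GalScreen β-gal luminescence, detergent lysis, 60 min. Evaluation: parasite load inhibition, %.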
Calb FLC: affects C. albicans growth with fluconazole | C. albicans CaCi-2 + fluconazole, Alamar Blue growth, 48 h | growth inhibition, % (concentration not given with the values) | 0.57% of 300,000 active;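 active means growth inhibition above about 58% in most replicates, limit read from the data, passing the limit was not always enough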;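 further: all wells also contain fluconazole at 8 µg/ml as a sub-toxic cotreatment; 0% = median of DMSO wells and 100% = median of geldanamycin control wells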
Beta cell apopt: beta cell apoptosis inhibition; INS-1E cytokine-induced death, ATP luminescence, 48 h; percent of positive-control rescue, neutral wells zero; protection from apoptosis, % (no concentration beside the values); 0.8% of 300,000 active;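 active means Every replicate reaches about 75%, or at least half do and their mean reaches it too, limit read from the data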;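 further: 0% = cytokine-treated negative control wells and 100% = positive control rescue; higher means more ATP so stronger rescue from cytokine killing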
CSC inhib: cancer stem cell inhibition. cancer stem cell-like cells viability, luminescence. inhibition, % at 7.5 µM. 1.1% of 300,000 active; in the data active means inhibition above about 75%; tested in HMLE shEcad cells
Mdm2-MdmX inh: disrupts the human Mdm2-MdmX interaction; O15151+Q00987; SaOS-2 split-luciferase Mdm2/MdmX complementation, luminescence; inhibition, % at 8 µM; 3% of 330,000 active; AID 485346;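 active means inhibition of at least 50% at 8 µM in the primary screen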
Target sequence (O15151 whole entry, looked up): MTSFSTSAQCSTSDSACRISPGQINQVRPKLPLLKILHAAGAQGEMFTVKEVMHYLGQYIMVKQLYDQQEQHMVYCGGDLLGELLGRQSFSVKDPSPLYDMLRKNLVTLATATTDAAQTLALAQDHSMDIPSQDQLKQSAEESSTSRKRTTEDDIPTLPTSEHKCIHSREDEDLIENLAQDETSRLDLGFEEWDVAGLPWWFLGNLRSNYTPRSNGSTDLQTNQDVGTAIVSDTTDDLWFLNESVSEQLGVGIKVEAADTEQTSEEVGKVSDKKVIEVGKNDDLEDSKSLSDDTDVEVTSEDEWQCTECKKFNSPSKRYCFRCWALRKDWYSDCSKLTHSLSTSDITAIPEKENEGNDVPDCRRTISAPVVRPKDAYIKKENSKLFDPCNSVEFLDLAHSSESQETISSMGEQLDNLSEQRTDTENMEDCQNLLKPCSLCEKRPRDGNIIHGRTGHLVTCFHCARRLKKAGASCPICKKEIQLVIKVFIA
Target sequence (Q00987 whole entry, looked up): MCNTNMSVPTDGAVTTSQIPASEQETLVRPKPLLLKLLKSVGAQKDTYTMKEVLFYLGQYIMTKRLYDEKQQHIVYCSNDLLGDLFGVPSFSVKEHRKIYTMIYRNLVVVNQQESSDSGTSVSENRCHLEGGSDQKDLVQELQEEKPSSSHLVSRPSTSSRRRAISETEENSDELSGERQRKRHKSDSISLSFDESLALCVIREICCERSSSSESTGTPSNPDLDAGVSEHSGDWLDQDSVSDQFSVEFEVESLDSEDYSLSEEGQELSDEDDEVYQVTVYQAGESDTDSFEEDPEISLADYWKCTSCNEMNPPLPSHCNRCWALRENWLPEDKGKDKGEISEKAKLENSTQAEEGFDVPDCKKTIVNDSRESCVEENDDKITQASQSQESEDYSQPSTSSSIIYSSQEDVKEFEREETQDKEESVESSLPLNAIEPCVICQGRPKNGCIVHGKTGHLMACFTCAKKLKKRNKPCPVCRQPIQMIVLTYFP
SKKanGAS inh: inhibitors of SKKanGAS S. pyogenes growth in kanamycin (SK-promoter or general growth effect); 1.3% of 300,000 active; inhibition, % at 7.5 µM; BacTiter-Glo, 6 h;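 active means mean replicate score, as percent of positive control median, at least 50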;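 further: strain carries kanamycin resistance gene driven by streptokinase promoter and grows in 40 µg/ml kanamycin; loss of luminescence reflects streptokinase promoter inhibition or plain growth inhibition; 0% = median of DMSO wells and 100% = positive control at its reference dose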
Mdm2-MdmX conf: human Mdm2/MdmX binding inhibition, confirmed; shares compounds with Mdm2-MdmX inh; luminescent assay; inhibition, % at 8 µM; 55% of 10,000 active; AID 489028; in the data active means inhibition above about 40%
Full FLuc ctr: inhibits full-length luciferase, flagging false Mdm2/MdmX hits | shares compounds with Mdm2-MdmX inh | SaOS-2 full-length luciferase counterscreen, luminescence | inhibition, % at 8 µM | 77% of 6,200 active | AID 504607;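 active means mean inhibition at 8 µM reaching about 37%, which flags the compound as non-specific, limit read from the data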;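 further: p53-null SaOS-2 cells with luciferase driven by a doxycycline-inducible promoter; compound on cells about two nights before reading with doxycycline added after day one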
The depositor's hits bear a star; . = not tested or not shown.

SMILES	T cruzi inh	Calb FLC	Beta cell apopt	CSC inhib	Mdm2-MdmX inh	SKKanGAS inh	Mdm2-MdmX conf	Full FLuc ctr
CCN1CCN(c2cc(C(C)(C)C)nc3c(-c4ccccc4)c(C)nn23)CC1	50	21	64	140*	54*	3	53*	67*
Cc1occc1C(=O)O/N=C(\N)c1ccccc1	6	-4	42	21	72*	47	-2	.
COc1ccc(S(=O)(=O)Nc2ccc(-c3ccc4nnc(C)n4n3)cc2)c(OC)c1	.	.	-11	16	71*	.	36	.
CCCS(=O)(=O)c1ccc(COC(=O)Cc2ccc([N+](=O)[O-])cc2)cc1	2	0	-3	0	0	-3	.	.
COc1ccc(S(=O)(=O)N2CCC(C(=O)N(C)Cc3ccc(C)o3)CC2)cc1OC	.	.	-2	.	-44	.	.	.
Cn1c(CNC(=O)C2CCC(=O)N(CCc3cccc(F)c3)C2)nc2ccccc21 (stereo not drawn)	-11	-1	1	-15	-6	7	.	.
O=C(NNc1cccc(Cl)n1)c1ccccc1CC[N+](=O)[O-]	3	-4	1	-2	92*	4	-9	.
O=c1c2ccccc2nc(/C=C/c2ccc(Br)cc2)n1CCCO	0	-12	8	25	31	0	.	.
CCOC(=O)c1c(NC(=O)/C=C/C(=O)O)sc(C)c1-c1ccc(C(C)(C)C)cc1	57*	41	79*	109*	87*	39	80*	56*
CCc1nnc(NC(=O)CSc2nnc3c(C)cc4c(C)ccc(C)c4n23)s1	-23	-2	4	64	60*	-3	65*	58*
CC(C)(C)N(Cc1cc2ccccc2[nH]c1=O)C(=O)C1CCCCC1	-12	-14	-4	5	62*	-9	64*	89*
COc1cc(Cl)c(C)cc1NC(=O)COC(=O)C1=COCCO1	-3	8	0	1	-4	-11	.	.
O=C1c2ccccc2NC(c2ccco2)N1/N=C/c1ccco1 (stereo not drawn)	-2	9	-2	-2	-7	0	.	.
COc1cccc(NC(=O)CSc2nc3n[nH]c(C)c3c(=N)n2-c2cccc(OC)c2)c1	30	3	7	-2	35	19	.	.
N#Cc1cc([N+](=O)[O-])ccc1Oc1cccc(/C=N/NC(=O)c2cccc(Cl)c2)c1	68*	6	5	36	62*	14	22	.
O=C(O)CCS(=O)(=O)c1nc(-c2cccs2)cc(C(F)(F)F)n1	-32	32	-9	3	9	-2	.	.
CCC(C)c1ccc(NC(=O)c2ccco2)cc1 (stereo not drawn)	-1	-2	-5	-3	-69	-3	.	.
Cc1ccc(S(=O)(=O)N2CCCC(C(=O)NCCc3ccccc3)C2)cc1 (stereo not drawn)	-12	-23	1	-1	17	-2	.	.
COC(=O)N1C(=O)[C@@](c2ccc(OC)cc2)(C(C)C)N1C(=O)OC	0	-2	-8	10	51*	1	28	.
COc1ccc(NC(=O)CN(C)C(=O)c2ccc(-c3ccccc3Cl)o2)cc1	-4	-2	-4	1	9	2	.	.
CCC(C)[C@H](NC(=O)[C@@H]1Cc2c([nH]c3ccccc23)C2c3ccccc3C(=O)N21)C(=O)NCC1CCCO1 (stereo partly drawn)	0	9	10	-2	-2	15	.	.
COc1ccc(Nc2c3c(nc4ccccc24)CCC3)c(OC)c1	30	-2	15	15	47	5	.	.
COc1ccc(-n2cc(-c3ccccc3)c3c(N4CCN(CCO)CC4)ncnc32)cc1	32	37	2	-4	51*	-3	16	.
CN(C)CCCN(C(=O)CCc1ccccc1)c1nc2ccc(Cl)cc2s1	51	4	5	70	50*	1	35	54*

Bioassay records deposited in PubChem BioAssay by several laboratories.
